Measured values: ChEMBL document CHEMBL1124846, “Synthesis, antiproliferative, and antiviral activity of certain 4-substituted and 4,5-disubstituted 7-[(1,3-dihydroxy-2-propoxy)methyl]pyrrolo[2,3-d]pyrimidines” (J Med Chem, 1990)
Where “and” joins values, the source holds several entries; their conditions need not be identical. Equal values may be shown once.

How the values were obtained:
[1] = system: Human alphaherpesvirus 1; experiment: Inhibition of herpes simplex virus (HSV-1) in plaque reduction assay; format: functional, organism-based
Outline: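 HSV-1 S-148 strain plaque reduction in BSC-1 monkey kidney monolayers, with about 100 PFU inoculum and compound dissolved in the overlay medium. IC50 came from linear regression of percent inhibition against log concentration, with a positive control in each set.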

[2] = system: Human betaherpesvirus 5; experiment: Inhibition of human cytomegalovirus (HCMV) in plaque reduction assay; format: functional, organism-based
Outline: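 HCMV Towne strain (plaque-purified P0) plaque reduction in HFF monolayers in MEM(E) with 10% FBS. Inoculum held about 50 PFU, with compound dissolved in the overlay medium. IC50 came from linear regression of percent inhibition against log concentration, with ganciclovir or acyclovir positive controls in every set; two to five experiments.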

[3] = Cytotoxic activity against HFF cells.; format: cell-based; conditions: Homo sapiens
Outline: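 Cytotoxicity was scored visually in uninfected HFF or BSC-1 monolayers within the plaque-reduction assays. Drug-induced cytopathology was read at 35- and 60-fold magnification on a 0 to 4+ scale on the day plaques were stained and counted.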

[4] = system: L1210; experiment: In vitro inhibition of L1210 cell growth.; format: functional, Mus musculus; parameters: concentration or dose not given beside the values
Outline: (§1)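 Murine L1210 leukemia cells in static suspension culture in Fischer's medium with compound for 4 days. Growth rate is the ratio of control to treated population doubling time; where the rate changed, the final rate was used. IC50 is the concentration giving 50% of control growth rate; single-concentration value at 100 μM.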

[5] = system: L1210; experiment: In vitro inhibition of L1210 cell growth to half of the control rate; format: functional, cell-based; conditions: Mus musculus; outline: as §1
[6] = system: Human alphaherpesvirus 1; experiment: Inhibition of herpes simplex virus (HSV-1) in yield reduction assay; format: functional, organism-based
[7] = system: Neoplastic cell line; experiment: Cytotoxic activity against KB cells.; format: cell-based; conditions: Homo sapiens
Outline: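 KB cells (human oral epidermoid carcinoma) grown in MEM(H) with 5% FBS. Compound effect on incorporation of radiolabelled precursors into DNA, RNA and protein was measured. IC50s came from linear regression of percent inhibition against log concentration, and the three IC50s were averaged.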

| SMILES | IC50 [1] | IC50 [2] | IC50 [3] | Activity [4] | IC50 [5] | IC90 [6] | IC50 [7] |
| --- | --- | --- | --- | --- | --- | --- | --- |
| Nc1ncnc2c1c(I)cn2COC(CO)CO | 4 µM | 3100 nM and 900 nM | > 100 µM | 6% | 2.8 µM | – | – |
| OCC(CO)OCn1cc(Br)c2c(NO)ncnc21 | 2.9 µM | 1200 nM and 10000 nM | > 100 µM | 0% | 3.7 µM | > 100 µM | 320 µM |
